Data taken from ChEMBL document CHEMBL1275590, “Novel arylimidamides for treatment of visceral leishmaniasis” (Antimicrob Agents Chemother, 2010).
Activity calls are given as the source filed them. The calls are words filed in the database; no cut-off is given here.

Assays:
[1] = AUC (0 to infinity) in Swiss Webster mouse at 1 mg/kg, iv by HPLC-MS/MS analysis; assay type: ADME, organism-based; parameters: time infinity, dose 1 mg/kg, route intravenous; settings: plasma
Summary of the method: (§1)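 Male Swiss Webster mice, n = 3 per time point. For i.v., the compound was dissolved in sterile water, diluted 1:1 with 2× saline, and given as a tail-vein bolus over ~10–20 s. For p.o., it was given by gavage in sterile water. Dose volume was 5 ml/kg. Terminal plasma was taken from 5 min to 72 h and measured by HPLC-MS/MS (calibration 2.5–10,000 nM). Parameters came from noncompartmental analysis.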

Mus musculus [2] = test: Renal toxicity in BALB/c mouse assessed as blood urea nitrogen level in serum at 5 mg/kg/day, iv administered for five days (Rvb= 20 mg/dl); assay type: organism-based; parameters: route intravenous; settings: in vivo
Summary of the method: (§2)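 Female BALB/c mice (n = 5 per dose), dosed once daily for 5 consecutive days p.o. (20 ml/kg) or i.v. (10 ml/kg) with compound in sterile water, prepared fresh daily under yellow light. Vehicle controls n = 5 per route. Clinical observations, body weights, serum chemistry and hematology on day 6 before necropsy; histopathology of formalin-fixed tissues. Chemistry analysed by one-way ANOVA with Dunnett's posttest.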

Leishmania donovani [3] = test: Antileishmanial activity against intracellular Leishmania donovani LV82 amastigotes; assay type: functional, organism-based
Summary of the method: (§3)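 CD-1 mouse peritoneal macrophages, 5 × 10^4 cells/well in RPMI 1640 + 10% heat-inactivated FBS, adhered overnight. Infected overnight with stationary-phase LV82 promastigotes (5:1 parasite:macrophage), 37°C, 5% CO2. Medium then replaced with compound or vehicle for 72 h at 37°C. Methanol-fixed, Giemsa-stained; % infected macrophages counted at ×1,000. IC50 by four-parameter logistic nonlinear regression.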

Mus musculus [4] = test: Hepatotoxicity in BALB/c mouse assessed as alkaline phosphatase level in serum at 20 mg/kg/day, iv administered for five days (Rvb= 134 U/L); assay type: toxicity, organism-based; parameters: route intravenous; settings: in vivo
Leishmania donovani [5] = test: Antileishmanial activity against intracellular Leishmania donovani LV82 amastigotes infected in CD-1 mouse peritoneal macrophage; assay type: functional, organism-based; summary of the method: as §3
Leishmania major = test: Antileishmanial activity against intracellular Leishmania major amastigotes; assay type: functional, organism-based
Mus musculus [6] = test: Renal toxicity in BALB/c mouse assessed as phosphorus level in serum at 5 mg/kg/day, iv administered for five days (Rvb= 6.1 mg/dl); assay type: organism-based; parameters: route intravenous; settings: in vivo; summary of the method: as §2
Mus musculus [7] = test: Hepatotoxicity in BALB/c mouse assessed as ALT level in serum at 50 mg/kg/day, po administered for five days (Rvb= 36 U/L); assay type: toxicity, organism-based; parameters: route oral; settings: in vivo
Mus musculus [8] = test: Renal toxicity in BALB/c mouse assessed as blood urea nitrogen level in serum at 50 mg/kg/day, po administered for five days (Rvb= 29 mg/dl); assay type: organism-based; parameters: route oral; settings: in vivo; summary of the method: as §2
[9] = Half life in rat liver microsome by HPLC-MS/MS analysis in presence of 1 uM NADPH; assay type: ADME; settings: liver microsomes
Summary of the method: (§4)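 Pooled liver microsomes (human, mouse, rat) with NADPH. Substrate added from DMSO to final 0.1, 1.0 or 10 μM, with 0.5% (vol/vol) organic solvent. Incubated at 37°C for up to 60 min. Stopped with 2 volumes of 7:1 methanol-water containing 0.1% TFA and 30 nM internal standard, then centrifuged. Remaining substrate was measured by HPLC-MS/MS, and t1/2 was obtained by one-phase exponential decay fit (t1/2 = 0.693/k).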

Mus musculus [10] = test: Renal toxicity in BALB/c mouse assessed as blood urea nitrogen level in serum at 20 mg/kg/day, iv administered for five days (Rvb= 20 mg/dl); assay type: organism-based; parameters: route intravenous; settings: in vivo; summary of the method: as §2
[11] = Volume of distribution in Swiss Webster mouse at 1 mg/kg, iv by HPLC-MS/MS analysis; assay type: ADME, organism-based; parameters: dose 1 mg/kg, route intravenous; settings: in vivo
Summary of the method: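 Male Swiss Webster mice (n = 3 per time point), single dose by oral gavage (sterile water solution) or tail-vein bolus i.v. (water diluted 1:1 with 2× saline, over ~10–20 s); dose volume 5 ml/kg. Terminal blood sampled from 5 min to 72 h postdose; plasma quantified by HPLC-MS/MS (positive-ion SRM). Noncompartmental analysis gave Cmax, Tmax, AUC0-∞, CL, Vss; bioavailability from p.o. versus i.v. exposure.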

Mus musculus [12] = test: Hepatotoxicity in BALB/c mouse assessed as AST level in serum at 25 mg/kg/day, po administered for five days (Rvb= 70 U/L); assay type: toxicity, organism-based; parameters: route oral; settings: in vivo
Mus musculus [13] = test: Hepatotoxicity in BALB/c mouse assessed as alkaline phosphatase level in serum at 25 mg/kg/day, po administered for five days (Rvb= 129 U/L); assay type: toxicity, organism-based; parameters: route oral; settings: in vivo
Mus musculus [14] = test: Renal toxicity in BALB/c mouse assessed as phosphorus level in serum at 20 mg/kg/day, iv administered for five days (Rvb= 6.1 mg/dl); assay type: organism-based; parameters: route intravenous; settings: in vivo; summary of the method: as §2
Mus musculus [15] = test: Hepatotoxicity in BALB/c mouse assessed as ALT level in serum at 20 mg/kg/day, iv administered for five days (Rvb= 34 U/L); assay type: toxicity, organism-based; parameters: route intravenous; settings: in vivo
Mus musculus [16] = test: Hepatotoxicity in BALB/c mouse assessed as alkaline phosphatase level in serum at 5 mg/kg/day, iv administered for five days (Rvb= 134 U/L); assay type: toxicity, organism-based; parameters: route intravenous; settings: in vivo
[17] = Clearance in Swiss Webster mouse at 1 mg/kg, iv by HPLC-MS/MS analysis; assay type: ADME, organism-based; parameters: dose 1 mg/kg, route intravenous; settings: in vivo; summary of the method: as §1
Mus musculus [18] = test: Renal toxicity in BALB/c mouse assessed as phosphorus level in serum at 50 mg/kg/day, po administered for five days (Rvb= 5.3 mg/dl); assay type: organism-based; parameters: route oral; settings: in vivo; summary of the method: as §2
[19] = Half life in golden Syrian hamster liver microsomes by HPLC-MS/MS analysis in presence of 0.1 uM NADPH; assay type: ADME, Mesocricetus auratus, Microsome
Summary of the method: (§5)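 Pooled liver microsomes with NADPH. Substrate at final 0.1, 1.0 and 10 μM with 0.5% DMSO, incubated up to 60 min at 37°C. Reactions were stopped with 7:1 methanol-water containing 0.1% TFA and 30 nM internal standard. Remaining substrate was measured by HPLC-MS/MS, and t1/2 came from a one-phase exponential decay fit.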

[20] = Half life in rat liver microsome by HPLC-MS/MS analysis in presence of 0.1 uM NADPH; assay type: ADME; settings: liver microsomes; summary of the method: as §4
[21] = Half life in golden Syrian hamster liver microsome by HPLC-MS/MS analysis in presence of 10 uM NADPH; assay type: ADME, Mesocricetus auratus; settings: liver microsomes; summary of the method: as §5
Leishmania donovani [22] = test: Antileishmanial activity against Leishmania donovani promastigotes in ip dosed BALB/c mouse assessed as inhibition of liver parasitemia; assay type: functional, organism-based
Summary of the method: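 Murine VL model in L. donovani-infected mice. Compounds were dissolved in water and given i.p. or p.o. once daily for 5 days (4 days for one i.p. regimen). Liver parasitemia was compared with untreated controls by unpaired Student's t test, P ≤ 0.05.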

Mus musculus [23] = test: Hepatotoxicity in BALB/c mouse assessed as phosphorus level in serum at 25 mg/kg/day, po administered for five days (Rvb= 5.3 mg/dl); assay type: toxicity, organism-based; parameters: route oral; settings: in vivo
Mus musculus [24] = test: Hepatotoxicity in BALB/c mouse assessed as alkaline phosphatase level in serum at 50 mg/kg/day, po administered for five days (Rvb= 129 U/L); assay type: toxicity, organism-based; parameters: route oral; settings: in vivo
[25] = Half life in mouse liver microsome by HPLC-MS/MS analysis in presence of 0.1 uM NADPH; assay type: ADME; settings: liver microsomes; summary of the method: as §4
[26] = Half life in rat liver microsome by HPLC-MS/MS analysis in presence of 10 uM NADPH; assay type: ADME; settings: liver microsomes; summary of the method: as §4
Leishmania amazonensis = test: Antileishmanial activity against intracellular Leishmania amazonensis amastigotes; assay type: functional, organism-based

With `CCOc1cc(NC(=N)c2ccccn2)ccc1-c1ccc(-c2ccc(NC(=N)c3ccccn3)cc2OCC)o1` the AUC(0-inf) [1] was 0.56 µM·h, the Activity (Mus musculus [2]) was 18 mg/dL and the IC50 (Leishmania donovani [3]) was 18 nM. For the same compound, the Activity (Mus musculus [4]) was 107 U/L, the IC50 (Leishmania donovani [5]) was 4500 nM and the IC50 (Leishmania major) was 26 nM. It also gave an Activity (Mus musculus [6]) of 7.1 mg/dL, an Activity (Mus musculus [7]) of 34 U/L and an Activity (Mus musculus [8]) of 27 mg/dL. For the same compound, the half-life [9] was greater than 2 h, the Activity (Mus musculus [10]) was 27 mg/dL and the Vd [11] was 36 L/kg. The Activity (Mus musculus [12]) was 67 U/L, the Activity (Mus musculus [13]) was 136 U/L and the Activity (Mus musculus [14]) was 7.3 mg/dL. It also gave an Activity (Mus musculus [15]) of 57 U/L, an Activity (Mus musculus [16]) of 113 U/L and a clearance [17] of 45 mL/min/kg. For the same compound, the Activity (Mus musculus [18]) was 7.2 mg/dL, the half-life [19] was 1.25 h and the half-life [20] was 1.33 h. The half-life [21] was greater than 2 h, the Activity (Leishmania donovani [22]) was “Active” and the Activity (Mus musculus [23]) was 6.9 mg/dL. For the same compound, the Activity (Mus musculus [24]) was 130 U/L, the half-life [25] was 0.25 h and the half-life [26] was greater than 2 h. The IC50 (Leishmania amazonensis) was 120 nM.
`CC(C)Oc1cc(NC(=N)c2ccccn2)ccc1-c1ccc(-c2ccc(NC(=N)c3ccccn3)cc2OC(C)C)o1` showed an AUC(0-inf) [1] of 2.53 µM·h, an Activity (Mus musculus [2]) of 19 mg/dL and an IC50 (Leishmania donovani [3]) of 36 nM. It also gave an Activity (Mus musculus [4]) of 104 U/L, an IC50 (Leishmania donovani [5]) of 2800 nM and an IC50 (Leishmania major) of 14 nM. For the same compound, the Activity (Mus musculus [6]) was 7 mg/dL, the Activity (Mus musculus [7]) was 45 U/L and the Activity (Mus musculus [8]) was 25 mg/dL. For the same compound, the half-life [9] was greater than 2 h, the Activity (Mus musculus [10]) was 26 mg/dL and the Vd [11] was 14 L/kg. The Activity (Mus musculus [12]) was 75 U/L, the Activity (Mus musculus [13]) was 126 U/L and the Activity (Mus musculus [14]) was 6.5 mg/dL. For the same compound, the Activity (Mus musculus [15]) was 50 U/L, the Activity (Mus musculus [16]) was 103 U/L and the clearance [17] was 9.9 mL/min/kg. The Activity (Mus musculus [18]) was 8.3 mg/dL, the half-life [19] was 0.65 h and the half-life [20] was 1.6 h. The half-life [21] was greater than 2 h, the Activity (Leishmania donovani [22]) was “Active” and the Activity (Mus musculus [23]) was 7 mg/dL. For the same compound, the Activity (Mus musculus [24]) was 123 U/L, the half-life [25] was 0.433 h and the half-life [26] was greater than 2 h. For the same compound, the IC50 (Leishmania amazonensis) was 87 nM.
